Data as given in the array DNA melting data of Ke et al. (doi:10.1101/2024.01.08.574731).

Key:
[1] = folding enthalpy; higher = less favourable; fluorescence melt of hairpins on a sequencing array, two-state fit; details: sodium 0.088 M
Summary of the method: (§1)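 Folding enthalpy and melting temperature come from bootstrapped two-state fits to Cy3 fluorescence of library hairpins carrying annealed Cy3 and quencher oligos on a sequenced MiSeq flow cell. Imaging was done in 50 mM Na-HEPES pH 8.0, 25 mM NaCl, stepping by 2.5 °C up to 60 °C, and signals were normalised to pre-quench Cy3 and to control constructs. Results of four replicates were combined by inverse variance, and fitted temperatures were raised by 9.35 °C to match UV melts.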

[2] = melting temperature; fluorescence melt of hairpins on a sequencing array, two-state fit, raised by 9.35 °C to match UV melts; details: sodium 0.088 M
Summary of the method: as §1

Sequence	folding enthalpy [1] [kcal/mol]	Tm [2] [°C]
GGGCCAGGAAACCGGCCC (((((.(....).)))))	-33.2	64
GATCCGCAACCGGATC ((((((....))))))	-39.3	55.1
GGAAGAGGAAACTCTCCC ((.((((....)))).))	-18.2	32.9
GTGGTCGAAAGACAACAC ((((((....)))..)))	-18.7	46.8
GCCATAGGAAACTACGGC (((.(((....))).)))	-29.9	40.6
GGCGAGCGAAAGCTGGCC (((.(((....))).)))	-34.6	68
GTTTGGGGAAACCCGAAC (((.(((....))).)))	-36.5	49.3
GGCTACGAAAGTAGCGCC ((((((....)))..)))	-9.93	55.7
GATCGTAGTTACGATC ((((((....))))))	-30.9	56.8
GGAGGAGGAAACTCTTCC (((.(((....))).)))	-29.1	42.2
GTTCCACGAAAGTGAAC (((.(((....))))))	-17.7	41.8
GCTCTCGAAAGAGACAGC ((((((....)))..)))	-17.8	35.9
GCGCCTCCGAAAGGACGC (((..(((....))))))	-25.2	50.1
CGAGCCCGGAAACGGTCG (((..(((....))))))	-20.9	37.5
GCGTTGCGAAAGCAGTGC ((..(((....)))..))	-17.8	51.6
GCGATCACTCGC ((((....))))	-26	47.2
GCTGGAGGAAACCCCAGC (((((.(....).)))))	-38.7	52.8
GCACACGGAAACGTGCGC ((.((((....)))).))	-42.2	60.5
GATCAACCGCTTGATC ((((((....))))))	-34.4	44.2
GCCCCCGGAAACGGGAGC ((.((((....)))).))	-25	54.2
GATCGCGATGGCGATC ((((((....))))))	-37.7	68.8
GAACGCGCGAAAGCGTTC (((..(((....))))))	-24.7	57.8
GATCCGATGCCGGATC ((((((....))))))	-40.1	56.1

Sequence	folding enthalpy [1] [kcal/mol]	Tm [2] [°C]
GCTGCGCGAAAGCGTGGC ((..(((....)))..))	-24.3	65.9
GCGATAGGTCGC ((((....))))	-24.5	51.4
GATCCCTATAGGGATC ((((((....))))))	-45.4	65.6
GCGAACGAAAGTTGTCGC ((((((....)))..)))	-26.2	44.1
GATGGCGGAAACGCTATC (((.(((....))).)))	-27.2	52
GGGAACCGAAAGGTACCC (((.(((....))).)))	-34.5	58.6
GGGACCGAAAGGTGTCCC ((((((....)))..)))	-23.4	51.3
CGCGCGGAAACGCTGCG ((((((....))).)))	-26.9	57.1
GCTCCACGAAAGTGTAGC (((.(((....))).)))	-28.9	49.2
GAGAGGCGAAAGCCACTC (((.(((....))).)))	-20.6	53.3
GATCCGAGGACGGATC ((((((....))))))	-33.9	56.5
GCGTGGTACGC ((((...))))	-20.5	56.3
GGCTAGGGAAACCTGGCC (((.(((....))).)))	-44.8	55.5
GGAAACCCGAAAGGGTCC (((..(((....))))))	-11.7	35
GATCAGGGAAACTTGATC (((((.(....).)))))	-30.7	38.2
AGTCAGAAATGACT (((((....)))))	-18.9	43.3
GCGGACGAAAGTCAACGC ((((((....)))..)))	-42	54.3
GCTTGCGGAAACGCGAGC (((.(((....))).)))	-29.3	64
GTAGTCTCGAAAGAGTAC (((..(((....))))))	-17.3	31.9
GACTACGAAAGTATGGTC ((((((....)))..)))	-19.5	34.4
GATACCCGAAAGGGATC (((.(((....))))))	-16.1	42.1
GTAACCGCGAAAGCGTAC (((..(((....))))))	-8.01	28.4
GGTTACGGAAACGTAACC (((((((....)))))))	-43	65.4

Sequence	folding enthalpy [1] [kcal/mol]	Tm [2] [°C]
GATCTGAGCCAGATC ((((((...))))))	-41.7	47
GCTACCGCGAAAGCGAGC (((..(((....))))))	-11.5	35.9
GATCTGAGATCAGATC ((((((....))))))	-36.1	49.2
GATCGAGGATCGATC ((((((...))))))	-35.4	59.6
GCCGAGCGAAAGCGCTGC ((.(.((....)).).))	-12.4	45.6
GCTTTAGGAAACTAGAGC (((.(((....))).)))	-31.9	35.4
GATTGAGGAAACTCGATC (((.(((....))).)))	-33.1	43.2
GAAGCTGGAAACAGCTTC (((((((....)))))))	-40.9	62.7
GCCCTTCGAAAGAACGGC (((.(((....))).)))	-29.7	42.2
GCACAGCGAAAGCTAAGC ((..(((....)))..))	-12.1	40.4
GTCTAAGGAAACTTGGAC (((.(((....))).)))	-21.9	40.2
GATAGGCGAAAGCCCATC (((.(((....))).)))	-13.8	37.7
GGTGCTGGAAACGGCATC (.(((.(....).))).)	-25.4	44.2
GCAGAGCGAAAGCTATGC (((.(((....))).)))	-44.8	59.7
GCAGCGGCGAAAGCCTGC (((..(((....))))))	-12.9	52.2
GATCACTCTTGTGATC ((((((....))))))	-38.5	56.7
GCCCCCGAAAGGGAAGGC ((((((....)))..)))	-27	55.7
GCACGTGGAAACACGCGC ((.((((....)))).))	-38.4	57.5
GTCACTGGAAACAGTAAC ((.((((....)))).))	-15.6	31.3
GCTCCTGGAAACAGAAGC (((.(((....))).)))	-28.5	39.9
GATCAGCATACTGATC ((((((....))))))	-38.5	51.4
CGCGGAAAAACAACAACCGCG ((.................))	-25.1	44.5
GTTCGCGAAAGCGTTAAC ((((((....)))..)))	-10.9	27.8
